5HT1E ag: activates the human 5-HT1E serotonin receptor | P28566 | CHO 5-HT1E Ga15 NFAT-bla reporter, FRET; 0% DMSO wells, 100% control agonist wells | activation, % at 6 µM | hit rate 0.69% among 65,000 | AID 574;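 active = activation above a set limit, the screen-wide mean activation plus 3 SD, cut at about 8.5% in these data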;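 also: 100% = positive control agonist at 1 µM giving full maximal response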
Jurkat viability: reduces viability or proliferation of Jurkat cells; Jurkat E6.1 viability, ATP luminescence, 48 h; inhibition, % at 4 µM; hit rate 1.2% among 56,000; AID 463;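 active = inhibition above the mean inhibition of all tested compounds plus 3 SD, cut at about 28% in these data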
5HT1a ag: 5-HT1a (human) receptor agonism | P08908 | activation, % at 10 µM | CHO 5-HT1a Ga15 NFAT-bla reporter, FRET ratio; 0% basal, 100% maximal reference agonist | AID 567 | hit rate 0.56% among 65,000;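 active = activation above the screen-wide mean activation plus 3 SD, cut at about 19% in these data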;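 also: 0% = DMSO wells and 100% = 5-CT at EC100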
Target sequence (P08908 whole entry, looked up): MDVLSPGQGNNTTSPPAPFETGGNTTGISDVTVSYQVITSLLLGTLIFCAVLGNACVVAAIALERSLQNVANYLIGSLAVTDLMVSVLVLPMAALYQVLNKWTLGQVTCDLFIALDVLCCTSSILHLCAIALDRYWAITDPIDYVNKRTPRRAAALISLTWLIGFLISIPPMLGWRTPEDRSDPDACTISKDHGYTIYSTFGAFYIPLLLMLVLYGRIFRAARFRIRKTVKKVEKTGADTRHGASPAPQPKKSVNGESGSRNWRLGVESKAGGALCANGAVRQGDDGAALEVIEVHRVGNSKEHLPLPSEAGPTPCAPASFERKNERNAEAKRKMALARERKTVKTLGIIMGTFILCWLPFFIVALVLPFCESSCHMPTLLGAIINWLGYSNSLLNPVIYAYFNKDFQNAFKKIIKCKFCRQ
HTR1E antagonist: antagonists of human 5-HT1E serotonin receptor; P28566; AID 571; hit rate 0.99% among 65,000; inhibition, % at 6 µM; CHO 5-HT1E Ga15 NFAT-bla reporter, FRET, antagonist;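 active = inhibition above a set limit, the mean inhibition across every tested compound plus 3 SD, cut at about 29% in these data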;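 also: signal is the 460 over 535 nm emission ratio of beta-lactamase substrate; 0% = agonist plus DMSO wells and 100% = wells without agonist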
5HT1a antag: 5-HT1a (human) receptor antagonism. inhibition, % at 10 µM. P08908. hit rate 0.68% among 62,000. CHO 5-HT1a Ga15 NFAT-bla reporter, antagonist mode;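 active = inhibition above the mean of all tested compounds plus 3 SD, cut at about 43% in these data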;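 also: receptor stimulated by 5-CT agonist at 100 nM near EC80; beta-lactamase reporter measured by ratiometric fluorescence of a cleavable substrate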
HEK293 NFkB inh: inhibitors of the PMA/ionomycin-induced NF-kB reporter in HEK293 cells; HEK-293 NF-kB luciferase reporter, luminescence; inhibition, % at 3 µM; hit rate 0.21% among 62,000; AID 465;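 active = inhibition above the mean of all tested compounds plus 3 SD, cut at about 40% in these data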;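 also: 0% = stimulated DMSO wells and 100% = 10 µM reference inhibitor 5653914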
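Signal: luciferase luminescence; Material: HEK-293 cells with stable firefly luciferase reporter driven by four HIV NF-kB elements; Probe or stimulus: PMA with ionomycin; Replication: tested once; Times: 1 h compound pretreatment, then 16 h stimulation at 37 °C, 5% CO2; Benchmarks: DMSO and 10 µM reference inhibitor; Evaluation: per-plate % inhibition versus controls.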
Numbers without * were called inactive; x = no result shown. Only some compounds are listed: those with a hit (about 3.3% of all), similar ones and a draw of the others.

SMILES | 5HT1E ag | Jurkat viability | 5HT1a ag | HTR1E antagonist | 5HT1a antag | HEK293 NFkB inh
Cn1c(-c2ccccc2)cnc1SCc1nc2ccccc2c(=O)[nH]1 | 59* | 5 | 0 | -15 | -24 | -38
O=C(O)c1ccc2cccc(Cl)c2c1O | 0 | 0 | -3 | 1 | 52* | 14
CCN(CC)c1ccc2c(Cl)c(Br)c(=O)oc2c1 | 1 | 3 | -19 | 91* | 95* | 2
Cc1ccc2[nH]c3c(c2c1)CCCC3C(N)=O (stereo not drawn) | -1 | x | -2 | -6 | x | x
Cc1ccc(S(=O)(=O)NC(CC(=O)NC2CCCC2)c2ccco2)cc1 (stereo not drawn) | 0 | -3 | -1 | 1 | -1 | 13
COc1ccccc1NC(=O)N1CCC(C(=O)c2ccc(F)cc2)CC1 | 1 | -2 | -2 | 3 | -4 | 11
CC(=NCCN1CCNCC1)C1=C(O)CC(C)(C)CC1=O | 0 | 1 | 0 | -7 | -15 | 5
O=C(NC1CCCCC1)N(Cc1ccc(F)cc1)Cc1nc2ccccc2c(=O)[nH]1 | 0 | -5 | 3 | -9 | 3 | 28
Cc1ccc2occ(CN3CCN(c4ccccc4)CC3)c(=O)c2c1 | 7 | 2 | -4 | -11 | 0 | 9
O=c1[nH]nc(Sc2ncnc3sccc23)n1CCc1ccccc1 | -1 | 4 | 22* | 27 | 33 | 28
CCOC(=O)CSc1nnc(Cn2nnc(-c3ccccc3)n2)n1C | -1 | -1 | 1 | -3 | -5 | 15
CCOC(=O)c1[nH]c2c(c1C)C(=O)CC(c1ccc(OCC)c(OC)c1)C2 (stereo not drawn) | 1 | x | 1 | -5 | -1 | 16
Cc1ccc(N2CCN(C(=O)c3ccccc3)CC2)c(C)c1 | -1 | 12 | -3 | 17 | 14 | 13
CCOC(=O)N1CCC(NC(=O)CC(NS(=O)(=O)c2ccc(Cl)cc2)c2ccco2)CC1 (stereo not drawn) | 1 | -1 | 29* | -3 | -16 | 12
CC(C)Cc1nnc(NC(=O)CSc2ncn[nH]2)s1 | 6 | 0 | 112* | 2 | -8 | 8
COc1cc(-c2nnc3n2N=C(c2ccccc2)CS3)cc(OC)c1OC | 0 | 52* | -1 | 51* | 2 | 35
CCCN1CCN(c2ncnc3c2nnn3Cc2ccccc2)CC1 | -1 | 63* | -2 | -6 | 8 | 7
COC(=O)C1=C(N)n2c(s/c(=C\c3cccnc3)c2=O)=C(C(=O)OC)C1c1cccnc1 (stereo not drawn) | 1 | 3 | -3 | 7 | 5 | 7
O=S(=O)(NCc1ccncc1)c1ccc(Br)s1 | 0 | 94* | 0 | 9 | 11 | 42*
Cc1nn(-c2nc3ccccc3s2)c(C)c1Oc1ccccc1O | 0 | 28* | -4 | -10 | -12 | -6
CCN(CC)CCCNC(=O)N[C@@H](Cc1ccccc1)C(=O)O | 0 | 4 | -1 | -7 | -4 | 10
N#CC1=C(N)Oc2n[nH]c(-c3ccc(F)cc3)c2C1c1cccc(OC(=O)N2CCOCC2)c1 (stereo not drawn) | 0 | x | 0 | -7 | 1 | 11
CCn1ncc(C2=NOC(C(=O)NCc3ccc(OC)cc3)C2)c1C (stereo not drawn) | -1 | 39* | 0 | -9 | 3 | 12
CCC(C)C(NCc1cccc(C)c1)C(=O)O (stereo not drawn) | -2 | x | 1 | 12 | -2 | 11
N#CC1=C(N)N(c2ccccc2)C(c2ccco2)C1(C#N)C#N (stereo not drawn) | -2 | 14 | 42* | 27 | 22 | 14
SMILES | 5HT1E ag | Jurkat viability | 5HT1a ag | HTR1E antagonist | 5HT1a antag | HEK293 NFkB inh
COc1cccc(N2CCN(c3ncnc4c3cnn4-c3ccc(C)cc3C)CC2)c1 | 3 | 15 | 3 | 69* | 48* | 34
COc1ccc(C(=O)N2CCCC2)cc1 | 0 | 5 | -1 | -9 | 3 | 18
Cn1ncc2c(Nc3ccccc3Br)ncnc21 | 0 | x | -4 | 4 | x | x
CCn1c(SCC(=O)Nc2nccs2)nnc1-c1ccccc1 | 0 | -1 | -1 | 4 | -5 | 14
CCn1cc(C(=O)Nc2nncs2)c(=O)c2cc(F)c(N3CCN(C(=O)c4ccco4)CC3)cc21 | 0 | 6 | 1 | 0 | -4 | 20
Cc1ccc(C(=O)OCc2nnc(-c3ccccc3)o2)o1 | 0 | 4 | -2 | 0 | 8 | 6
COc1ccc(OC)c(C(=O)c2ccc(C(=O)N3CCCCC3)cc2)c1 | 0 | 7 | 25* | 8 | 0 | 11
O=C(CSc1nccn1-c1ccccc1)Nc1ccc2c(c1)OCO2 | -1 | 0 | -3 | 10 | 11 | -1
Cn1c(C(=O)N(Cc2ccccc2)Cc2cccs2)cc2sccc21 | 0 | 0 | 0 | 9 | 43* | 4
O=C(Nc1sc2c(c1C(=O)O)CCC2)c1cccs1 | 0 | 6 | -1 | -12 | -8 | -8
Cc1cccc(N2CCN(C(=O)COc3cc(=O)n(C)c4ccccc34)CC2)c1C | 13* | 5 | -2 | 0 | -13 | 4
Clc1ccc2[nH]c3c(NCC4CCCO4)ncnc3c2c1 (stereo not drawn) | 0 | 15 | 4 | 32* | 11 | 8
O=C(O)CNS(=O)(=O)c1ccc(Br)s1 | -1 | 3 | -1 | 6 | -8 | 14
CC(C)c1nc2oc3c(NCc4cccnc4)ncnc3c2c2c1CCC2 | -1 | 4 | 1 | 30* | -11 | 16
COc1ccccc1NC(=O)CSc1ncnc2c1oc1ccccc12 | 0 | -1 | 1 | 36* | -2 | 20
COc1cc2c(cc1OC)C1=C(C#N)CCC(=O)N1CC2 | 0 | -4 | 0 | 49* | 8 | 18
COc1ccc(CCNc2nc(C)nc3c2oc2ccccc23)cc1OC | -1 | x | 0 | 8 | 11 | 21
CCOC(=O)N1CCC(Nc2c(NCCN3CCN(Cc4ccccc4)CC3)c(=O)c2=O)CC1 | 0 | 3 | 0 | 7 | 0 | -3
CC(C(=O)Nc1ccccc1-c1ccccc1)N1CCN(C(=O)c2ccco2)CC1 (stereo not drawn) | -1 | 6 | 0 | -8 | -3 | 7
O=C(Nc1ccc2c(c1)CCC2)C1CCN(c2c3c(nc4ncnn24)CCC3)CC1 | 2 | 44* | 1 | -1 | -1 | 22
O=C1c2[nH]nc(-c3ccccc3O)c2C(c2ccc(F)cc2)N1Cc1ccco1 (stereo not drawn) | 0 | 4 | 5 | -4 | 53* | 14
O=P(O)(CN1CCCCC1)C1CCCCC1O (stereo not drawn) | 1 | 3 | -2 | -14 | 0 | 6
Cn1c(SC2=CS(=O)(=O)c3ccccc32)nc2ccccc21 | 1 | 73* | 0 | 50* | 74* | 6
COc1ccc(OC)c(C2=Nn3c(nnc3-c3ccncc3)SC2)c1 | 1 | x | 3 | 16 | -10 | 3

High-throughput results: PubChem, The Scripps Research Institute Molecular Screening Center
